From ChEMBL document CHEMBL5724801, “EUbOPEN Chemogenomics Library - Multiplex” (2024)
Several values for one entry are separate records, joined by “and”; a condition that tells them apart may be missing. Equal values may be shown once.

System: U2OS
Assay: Multiplex assay against U2OS
Assay type: toxicity, cell-based
Details: human
In short: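 Four dyes were applied at seeding to live cells: Hoechst33342, BioTracker Green Microtubule Cytoskeleton Dye, MitoTracker Red and Annexin V Alexa Fluor 680. Imaging after compound addition used a CQ1 microscope at 37°C and 5% CO2. CellPathfinder machine-learning gating then sorted cells into Hoechst high-intensity objects or normal cells, normal cells into healthy, pyknosed or fragmented nuclei, and pyknosed cells into mitotic or apoptotic, with tubulin, mitochondrial-mass and membrane-permeability phenotypes given as per cents of healthy-nucleus cells.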

[1] = 12 h, 1 µM, compound concentration 1 uM
[2] = 12 h, 10 µM, compound concentration 10 uM
[3] = 24 h, 1 µM, compound concentration 1 uM
[4] = 24 h, 10 µM, compound concentration 10 uM
[5] = 48 h, 1 µM, compound concentration 1 uM
[6] = 48 h, 10 µM, compound concentration 10 uM

CC(C)(C)c1cc(C(C)(C)C)c(NC(=O)c2c[nH]c3ccccc3c2=O)cc1O [IVACAFTOR] was tested, and the “Population Apoptotic (%)” value [1] was 36.36% and 31.58%, the “Population Fragmented Nuclei (%)” value [1] was 1.43% and 1.95% and the “Population Healthy Nuclei (%)” value [1] was 92.26% and 85.71%. The “Population Hoechst High Intensity Objects (%)” value [1] was 0%, the “Population Membrane Permeable-Phenotype (%)” value [1] was 0.62% and 0.76% and the “Population Mitochondria Different-Phenotype (%)” value [1] was 0% and 7.58%. For the same molecule, the “Population Mitotic Cells (%)” value [1] was 63.64% and 68.42%, the “Population Normal (%)” value [1] was 100% and the “Population Pyknosed Nuclei (%)” value [1] was 6.3% and 12.34%. For the same molecule, the “Population Tubulin-Different-Phenotype (%)” value [1] was 0.62% and 0%, the “Total Cell Count” value [1] was 349 and 154 and the “Population Apoptotic (%)” value [2] was 44.16% and 30.95%. For the same molecule, the “Population Fragmented Nuclei (%)” value [2] was 2.96% and 8.38%, the “Population Healthy Nuclei (%)” value [2] was 74.26% and 66.47% and the “Population Hoechst High Intensity Objects (%)” value [2] was 0%. The “Population Membrane Permeable-Phenotype (%)” value [2] was 3.59% and 13.51%, the “Population Mitotic Cells (%)” value [2] was 55.84% and 69.05% and the “Population Normal (%)” value [2] was 100%. The “Population Pyknosed Nuclei (%)” value [2] was 22.78% and 25.15%, the “Population Tubulin-Different-Phenotype (%)” value [2] was 10.76% and 1.8% and the “Total Cell Count” value [2] was 338 and 167. The “Population Apoptotic (%)” value [3] was 22.95% and 40%, the “Population Fragmented Nuclei (%)” value [3] was 1.83% and 3.23% and the “Population Healthy Nuclei (%)” value [3] was 85.77% and 86.02%. For the same molecule, the “Population Hoechst High Intensity Objects (%)” value [3] was 0%, the “Population Membrane Permeable-Phenotype (%)” value [3] was 0.24% and 1.88% and the “Population Mitochondria Different-Phenotype (%)” value [3] was 0% and 6.88%. The “Population Mitotic Cells (%)” value [3] was 77.05% and 60%, the “Population Normal (%)” value [3] was 100% and the “Population Pyknosed Nuclei (%)” value [3] was 12.4% and 10.75%. The “Population Tubulin-Different-Phenotype (%)” value [3] was 0.71% and 0%, the “Total Cell Count” value [3] was 492 and 186 and the “Population Apoptotic (%)” value [4] was 51.81% and 29.41%. For the same molecule, the “Population Fragmented Nuclei (%)” value [4] was 3.33% and 6.94%, the “Population Healthy Nuclei (%)” value [4] was 75.38% and 63.58% and the “Population Hoechst High Intensity Objects (%)” value [4] was 0%. For the same molecule, the “Population Mitotic Cells (%)” value [4] was 48.19% and 70.59%, the “Population Normal (%)” value [4] was 100% and the “Population Pyknosed Nuclei (%)” value [4] was 21.28% and 29.48%. For the same molecule, the “Population Tubulin-Different-Phenotype (%)” value [4] was 8.84% and 7.27%, the “Total Cell Count” value [4] was 390 and 173 and the “Population Apoptotic (%)” value [5] was 47.3% and 42.86%. For the same molecule, the “Population Fragmented Nuclei (%)” value [5] was 2.51% and 4.1%, the “Population Healthy Nuclei (%)” value [5] was 89.07% and 81.57% and the “Population Hoechst High Intensity Objects (%)” value [5] was 0%. For the same molecule, the “Population Membrane Permeable-Phenotype (%)” value [5] was 0.13% and 0.84%, the “Population Mitochondria Different-Phenotype (%)” value [5] was 0% and 5.86% and the “Population Mitotic Cells (%)” value [5] was 52.7% and 57.14%. For the same molecule, the “Population Normal (%)” value [5] was 100%, the “Population Pyknosed Nuclei (%)” value [5] was 8.43% and 14.33% and the “Population Tubulin-Different-Phenotype (%)” value [5] was 0.64% and 1.67%. For the same molecule, the “Total Cell Count” value [5] was 878 and 293, the “Population Apoptotic (%)” value [6] was 55% and 62.65% and the “Population Healthy Nuclei (%)” value [6] was 75.09% and 44.95%. The “Population Hoechst High Intensity Objects (%)” value [6] was 0% and 0.5%, the “Population Membrane Permeable-Phenotype (%)” value [6] was 2.72% and 10.11% and the “Population Mitotic Cells (%)” value [6] was 45% and 37.35%. The “Population Normal (%)” value [6] was 100% and 99.5%, the “Population Pyknosed Nuclei (%)” value [6] was 22.3% and 41.92% and the “Population Tubulin-Different-Phenotype (%)” value [6] was 11.88% and 16.85%. For the same molecule, the “Total Cell Count” value [6] was 538 and 199.
For COc1ccc(CC(=O)NC(N/C(=N/C#N)Nc2cccc3ncccc23)C(C)(C)C)cc1OC (stereo unspecified), the “Population Apoptotic (%)” value [1] was 40.91% and 47.06%, the “Population Fragmented Nuclei (%)” value [1] was 2.4% and 0.62% and the “Population Healthy Nuclei (%)” value [1] was 91.73% and 88.89%. The “Population Hoechst High Intensity Objects (%)” value [1] was 0%, the “Population Membrane Permeable-Phenotype (%)” value [1] was 1.16% and 5.56% and the “Population Mitochondria Different-Phenotype (%)” value [1] was 0.87% and 4.86%. For the same molecule, the “Population Mitotic Cells (%)” value [1] was 59.09% and 52.94%, the “Population Normal (%)” value [1] was 100% and the “Population Pyknosed Nuclei (%)” value [1] was 5.87% and 10.49%. The “Population Tubulin-Different-Phenotype (%)” value [1] was 0.87% and 0.69%, the “Total Cell Count” value [1] was 375 and 162 and the “Population Apoptotic (%)” value [2] was 51.35% and 40%. For the same molecule, the “Population Fragmented Nuclei (%)” value [2] was 1.67% and 2.27%, the “Population Healthy Nuclei (%)” value [2] was 88.02% and 82.58% and the “Population Hoechst High Intensity Objects (%)” value [2] was 0%. The “Population Membrane Permeable-Phenotype (%)” value [2] was 1.27% and 3.67%, the “Population Mitochondria Different-Phenotype (%)” value [2] was 0.63% and 8.26% and the “Population Mitotic Cells (%)” value [2] was 48.65% and 60%. For the same molecule, the “Population Normal (%)” value [2] was 100%, the “Population Pyknosed Nuclei (%)” value [2] was 10.31% and 15.15% and the “Population Tubulin-Different-Phenotype (%)” value [2] was 1.58% and 0.92%. For the same molecule, the “Total Cell Count” value [2] was 359 and 132, the “Population Apoptotic (%)” value [3] was 33.33% and 61.54% and the “Population Fragmented Nuclei (%)” value [3] was 1.96% and 2.31%. For the same molecule, the “Population Healthy Nuclei (%)” value [3] was 85.66% and 85.65%, the “Population Hoechst High Intensity Objects (%)” value [3] was 0% and the “Population Membrane Permeable-Phenotype (%)” value [3] was 1.15% and 3.78%. For the same molecule, the “Population Mitochondria Different-Phenotype (%)” value [3] was 0.46% and 6.49%, the “Population Mitotic Cells (%)” value [3] was 66.67% and 38.46% and the “Population Normal (%)” value [3] was 100%. For the same molecule, the “Population Pyknosed Nuclei (%)” value [3] was 12.38% and 12.04%, the “Population Tubulin-Different-Phenotype (%)” value [3] was 0.92% and 0% and the “Total Cell Count” value [3] was 509 and 216. For the same molecule, the “Population Apoptotic (%)” value [4] was 35.56% and 50%, the “Population Fragmented Nuclei (%)” value [4] was 1.44% and 1.79% and the “Population Healthy Nuclei (%)” value [4] was 89.32% and 87.5%. For the same molecule, the “Population Hoechst High Intensity Objects (%)” value [4] was 0%, the “Population Membrane Permeable-Phenotype (%)” value [4] was 1.61% and 2.04% and the “Population Mitochondria Different-Phenotype (%)” value [4] was 0.46% and 4.08%. The “Population Mitotic Cells (%)” value [4] was 64.44% and 50%, the “Population Normal (%)” value [4] was 100% and the “Population Pyknosed Nuclei (%)” value [4] was 9.24% and 10.71%. The “Population Tubulin-Different-Phenotype (%)” value [4] was 2.07% and 0.68%, the “Total Cell Count” value [4] was 487 and 168 and the “Population Apoptotic (%)” value [5] was 60.47% and 47.73%. For the same molecule, the “Population Fragmented Nuclei (%)” value [5] was 1.92% and 2.62%, the “Population Healthy Nuclei (%)” value [5] was 88.91% and 85.86% and the “Population Hoechst High Intensity Objects (%)” value [5] was 0%. For the same molecule, the “Population Membrane Permeable-Phenotype (%)” value [5] was 0.36% and 2.13%, the “Population Mitochondria Different-Phenotype (%)” value [5] was 0.36% and 2.74% and the “Population Mitotic Cells (%)” value [5] was 39.53% and 52.27%. The “Population Normal (%)” value [5] was 100%, the “Population Pyknosed Nuclei (%)” value [5] was 9.17% and 11.52% and the “Population Tubulin-Different-Phenotype (%)” value [5] was 0.96% and 0.61%. The “Total Cell Count” value [5] was 938 and 382, the “Population Apoptotic (%)” value [6] was 53.62% and 57.5% and the “Population Fragmented Nuclei (%)” value [6] was 3.32% and 2.81%. For the same molecule, the “Population Healthy Nuclei (%)” value [6] was 89.53% and 83.16%, the “Population Hoechst High Intensity Objects (%)” value [6] was 0% and the “Population Membrane Permeable-Phenotype (%)” value [6] was 0.93% and 3.38%. The “Population Mitochondria Different-Phenotype (%)” value [6] was 0.35% and 2.53%, the “Population Mitotic Cells (%)” value [6] was 46.38% and 42.5% and the “Population Normal (%)” value [6] was 100%. For the same molecule, the “Population Pyknosed Nuclei (%)” value [6] was 7.15% and 14.04% and the “Population Tubulin-Different-Phenotype (%)” value [6] was 1.62% and 0.84%.
